Results reported in ChEMBL document CHEMBL1629431, “Synthesis and antitumor activity of some 2, 3-disubstituted quinazolin-4(3H)-ones and 4, 6- disubstituted- 1, 2, 3, 4-tetrahydroquinazolin-2H-ones” (2010).

Experiments:
Format in all cases: functional
[1] = test system: A549; test: Growth inhibition of human A549 cells at 10 uM after 48 hrs by coulter counter method; conditions: A549, 48 h, read-out: GI
Method in brief: (§1)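 Single high-dose NCI 60-cell-line panel screen across nine tumor subpanels. Test solutions (0.2 mL) were added in duplicate to wells holding 1.8 mL of culture at 6 × 10⁴ cells/mL. Controls got PBS and DMSO at identical dilutions. Incubation was 48 h at 37 °C in humidified 5% CO₂. Cells were diluted 10-fold in saline, Coulter-counted and dilution-corrected. Results were expressed as percent growth inhibition versus control.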

[2] = test system: OVCAR-4; test: Growth inhibition of human OVCAR4 cells at 10 uM after 48 hrs by coulter counter method; conditions: OVCAR-4, 48 h, read-out: GI; method in brief: as §1
[3] = test system: HL-60(TB); test: Growth inhibition of human HL-60(TB) cells at 10 uM after 48 hrs by coulter counter method; conditions: HL-60, 48 h, read-out: GI
Method in brief: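 Part of the NCI 60-cell-line single-high-dose panel. Cells were seeded at 6 × 10⁴ cells/mL with test solution in duplicate wells, alongside PBS/DMSO controls at identical dilutions. Plates were held 48 h at 37 °C in a humidified 5% CO₂ incubator. Cells were then diluted 10-fold in saline and counted by Coulter counter, with counts corrected for dilution. Results are percent growth of treated cells, reported as GI %.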

[4] = test system: SR; test: Growth inhibition of human SR cells at 10 uM after 48 hrs by coulter counter method; conditions: read-out: GI; method in brief: as §1
[5] = test system: KM12; test: Growth inhibition of human KM12 cells at 10 uM after 48 hrs by coulter counter method; conditions: KM12, 48 h, read-out: GI; method in brief: as §1
[6] = test system: IGROV-1; test: Growth inhibition of human IGROV1 cells at 10 uM after 48 hrs by coulter counter method; conditions: IGROV-1, 48 h, read-out: GI; method in brief: as §1
[7] = test system: SF-268; test: Growth inhibition of human SF268 cells at 10 uM after 48 hrs by coulter counter method; conditions: SF-268, 48 h, read-out: GI; method in brief: as §1
[8] = test system: SF-539; test: Growth inhibition of human SF539 cells at 10 uM after 48 hrs by coulter counter method; conditions: SF-539, 48 h, read-out: GI; method in brief: as §1
[9] = test system: NCI-H522; test: Growth inhibition of human NCI-H522 cells at 10 uM after 48 hrs by coulter counter method; conditions: NCI-H522, 48 h, read-out: GI; method in brief: as §1
[10] = test system: SK-OV-3; test: Growth inhibition of human SKOV3 cells at 10 uM after 48 hrs by coulter counter method; conditions: SK-OV-3, 48 h, read-out: GI; method in brief: as §1
[11] = test system: UACC-62; test: Growth inhibition of human UACC62 cells at 10 uM after 48 hrs by coulter counter method; conditions: UACC-62, 48 h, read-out: GI; method in brief: as §1
[12] = test system: CCRF-CEM; test: Growth inhibition of human CCRF-CEM cells at 10 uM after 48 hrs by coulter counter method; conditions: read-out: GI; method in brief: as §1
[13] = test system: SN12C; test: Growth inhibition of human SN12C cells at 10 uM after 48 hrs by coulter counter method; conditions: read-out: GI; method in brief: as §1
[14] = test system: SK-MEL-28; test: Growth inhibition of human SK-MEL-28 cells at 10 uM after 48 hrs by coulter counter method; conditions: SK-MEL-28, 48 h, read-out: GI; method in brief: as §1
[15] = test system: UO-31; test: Growth inhibition of human UO31 cells at 10 uM after 48 hrs by coulter counter method; conditions: UO-31, 48 h, read-out: GI; method in brief: as §1
[16] = test system: HCT-116; test: Growth inhibition of human HCT116 cells at 10 uM after 48 hrs by coulter counter method; conditions: HCT-116, 48 h, read-out: GI; method in brief: as §1
[17] = test system: 786-0; test: Growth inhibition of human 786-0 cells at 10 uM after 48 hrs by coulter counter method; conditions: 786-0, 48 h, read-out: GI; method in brief: as §1
[18] = test system: NCI-H23; test: Growth inhibition of human NCI-H23 cells at 10 uM after 48 hrs by coulter counter method; conditions: NCI-H23, 48 h, read-out: GI; method in brief: as §1
[19] = test system: U-251; test: Growth inhibition of human U251 cells at 10 uM after 48 hrs by coulter counter method; conditions: U-251, 48 h, read-out: GI; method in brief: as §1
[20] = Growth inhibition of human Hs 578T cells at 10 uM after 48 hrs by coulter counter method; conditions: read-out: GI; method in brief: as §1
[21] = test system: PC-3; test: Growth inhibition of human PC3 cells at 10 uM after 48 hrs by coulter counter method; conditions: PC-3, 48 h, read-out: GI; method in brief: as §1
[22] = test system: SNB-75; test: Growth inhibition of human SNB75 cells at 10 uM after 48 hrs by coulter counter method; conditions: SNB-75, 48 h, read-out: GI; method in brief: as §1
[23] = test system: MOLT-4; test: Growth inhibition of human MOLT4 cells at 10 uM after 48 hrs by coulter counter method; conditions: MOLT-4, 48 h, read-out: GI; method in brief: as §1
[24] = test system: MDA-MB-468; test: Growth inhibition of human MDA-MB-468 cells at 10 uM after 48 hrs by coulter counter method; conditions: MDA-MB-468, 48 h, read-out: GI; method in brief: as §1
[25] = test system: MDA-MB-231; test: Growth inhibition of human MDA-MB-231 cells at 10 uM after 48 hrs by coulter counter method; conditions: MDA-MB-231, 48 h, read-out: GI; method in brief: as §1
[26] = test system: SK-MEL-2; test: Growth inhibition of human SK-MEL-2 cells at 10 uM after 48 hrs by coulter counter method; conditions: SK-MEL-2, 48 h, read-out: GI; method in brief: as §1
[27] = test system: K562; test: Growth inhibition of human K562 cells at 10 uM after 48 hrs by coulter counter method; conditions: K562, 48 h, read-out: GI; method in brief: as §1
[28] = test system: NCI-H226; test: Growth inhibition of human NCI-H226 cells at 10 uM after 48 hrs by coulter counter method; conditions: NCI-H226, 48 h, read-out: GI; method in brief: as §1
[29] = test system: T47D; test: Growth inhibition of human T47D cells at 10 uM after 48 hrs by coulter counter method; conditions: read-out: GI; method in brief: as §1
[30] = test system: HOP-92; test: Growth inhibition of human HOP92 cells at 10 uM after 48 hrs by coulter counter method; conditions: HOP-92, 48 h, read-out: GI; method in brief: as §1
[31] = test system: M14; test: Growth inhibition of human M14 cells at 10 uM after 48 hrs by coulter counter method; conditions: M14, 48 h, read-out: GI; method in brief: as §1
[32] = test system: COLO 205; test: Growth inhibition of human COLO205 cells at 10 uM after 48 hrs by coulter counter method; conditions: COLO 205, 48 h, read-out: GI; method in brief: as §1
[33] = test system: CAKI-1; test: Growth inhibition of human Caki1 cells at 10 uM after 48 hrs by coulter counter method; conditions: CAKI-1, 48 h, read-out: GI; method in brief: as §1
[34] = test system: MCF7; test: Growth inhibition of human MCF7 cells at 10 uM after 48 hrs by coulter counter method; conditions: MCF7, 48 h, read-out: GI; method in brief: as §1

SMILES	inhibition of growth at 10 µM [2] [%]	inhibition of growth at 10 µM [3] [%]	inhibition of growth at 10 µM [4] [%]	inhibition of growth at 10 µM [5] [%]	inhibition of growth at 10 µM [6] [%]	inhibition of growth at 10 µM [7] [%]	inhibition of growth at 10 µM [8] [%]	inhibition of growth at 10 µM [9] [%]	inhibition of growth at 10 µM [10] [%]	inhibition of growth at 10 µM [11] [%]	inhibition of growth at 10 µM [12] [%]	inhibition of growth at 10 µM [13] [%]	inhibition of growth at 10 µM [14] [%]	inhibition of growth at 10 µM [15] [%]	inhibition of growth at 10 µM [16] [%]	inhibition of growth at 10 µM [17] [%]	inhibition of growth at 10 µM [18] [%]	inhibition of growth at 10 µM [19] [%]	inhibition of growth at 10 µM [23] [%]	inhibition of growth at 10 µM [29] [%]	also measured
COc1ccc(-c2nnc(Nc3nc4ccccc4c(=O)n3-c3ccccc3)s2)cc1	30	30	30	30	30	30	30	30	30	30	30	30	30	30	30	30	30	30	30	30	inhibition of growth at 10 µM [1]: 30%; inhibition of growth at 10 µM [20]: 30%; inhibition of growth at 10 µM [21]: 30%; inhibition of growth at 10 µM [22]: 30%; inhibition of growth at 10 µM [24]: 30%; inhibition of growth at 10 µM [25]: 30%; inhibition of growth at 10 µM [26]: 30%; inhibition of growth at 10 µM [27]: 30%; inhibition of growth at 10 µM [28]: 30%; inhibition of growth at 10 µM [30]: 30%; inhibition of growth at 10 µM [31]: 30%; inhibition of growth at 10 µM [32]: 58.9%; inhibition of growth at 10 µM [33]: 30%; inhibition of growth at 10 µM [34]: 30%
O=c1nc(Nc2nc3ccccc3c(=O)n2-c2ccccc2)cc(O)[nH]1					72.3																
O=C1Nc2ccc(CNc3ccccn3)cc2C(c2ccc(Cl)cc2)N1 (centres undefined)														40.5						43.9	
COc1ccc(C2NC(=O)Nc3ccc(S(=O)(=O)Nc4ccccn4)cc32)cc1 (centres undefined)														40.5						43.9	
O=c1nc(Nc2nc3ccccc3c(=O)n2-c2ccc(Cl)cc2)cc(O)[nH]1																			34.6		inhibition of growth at 10 µM [27]: 52%
COc1ccc(-n2c(SCC(=O)c3ccc(Cl)cc3)nc3ccccc3c2=O)cc1	32.1	33.3	30	41.8	45.7	49	68.6	23	31.9	76.7	30	32.5	30	30	54.6	31.1	41.1	31.6	30	30	inhibition of growth at 10 µM [20]: 80.6%; inhibition of growth at 10 µM [21]: 55.3%; inhibition of growth at 10 µM [22]: 47.4%; inhibition of growth at 10 µM [24]: 41.4%; inhibition of growth at 10 µM [25]: 33.3%; inhibition of growth at 10 µM [26]: 30%; inhibition of growth at 10 µM [28]: 75.6%; inhibition of growth at 10 µM [31]: 30%; inhibition of growth at 10 µM [32]: 53.1%; inhibition of growth at 10 µM [34]: 34.3%
CCn1c(SCC(=O)c2ccc(OC)cc2)nc2ccccc2c1=O	30	30	30	30	30	30	30	< 30	30	30	30	30	30	31.6	30	30	30	30	30	30	inhibition of growth at 10 µM [1]: 30%; inhibition of growth at 10 µM [20]: 30%; inhibition of growth at 10 µM [21]: 30%; inhibition of growth at 10 µM [22]: 30%; inhibition of growth at 10 µM [24]: 30%; inhibition of growth at 10 µM [25]: 30%; inhibition of growth at 10 µM [26]: 30%; inhibition of growth at 10 µM [28]: 30%; inhibition of growth at 10 µM [30]: 30%; inhibition of growth at 10 µM [31]: 30%; inhibition of growth at 10 µM [32]: 30%; inhibition of growth at 10 µM [33]: 30%; inhibition of growth at 10 µM [34]: 30%
CN(C)c1ccc(-c2nnc(Nc3nc4ccccc4c(=O)n3-c3ccccc3)s2)cc1																			34.6		inhibition of growth at 10 µM [27]: 52%
O=C(CSc1nc2ccccc2c(=O)n1-c1ccc(Cl)cc1)c1ccc(Cl)cc1	30	30	30	30	43.7	30	30	52.6	30	30	30	30	30	30	30	30	30	30	30	30	inhibition of growth at 10 µM [1]: 30%; inhibition of growth at 10 µM [20]: 30%; inhibition of growth at 10 µM [22]: 30%; inhibition of growth at 10 µM [24]: 30%; inhibition of growth at 10 µM [25]: 30%; inhibition of growth at 10 µM [26]: 30%; inhibition of growth at 10 µM [27]: 30%; inhibition of growth at 10 µM [28]: 30%; inhibition of growth at 10 µM [30]: 30%; inhibition of growth at 10 µM [31]: 30%; inhibition of growth at 10 µM [32]: 30%; inhibition of growth at 10 µM [33]: 30%; inhibition of growth at 10 µM [34]: 30%
